E-sel inducer: E-selectin induction in HUVECs, primary screen, imaging, HUVEC, immunofluorescence imaging, single point. P16581. normalized: neutral wells 0, TNF-alpha wells 100. activation, % at 7.58 µM. actives 0.37% (n = 260,000);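 active = mean E-selectin-positive cell signal at least 10% of the positive control, reached in at least 60% of replicates, without over 20% cell loss; inconclusive = no rule given, readout overlaps actives, possibly toxicity-flagged; inactive = the rest, including those meeting only one limit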
Target sequence (P16581 whole entry, looked up): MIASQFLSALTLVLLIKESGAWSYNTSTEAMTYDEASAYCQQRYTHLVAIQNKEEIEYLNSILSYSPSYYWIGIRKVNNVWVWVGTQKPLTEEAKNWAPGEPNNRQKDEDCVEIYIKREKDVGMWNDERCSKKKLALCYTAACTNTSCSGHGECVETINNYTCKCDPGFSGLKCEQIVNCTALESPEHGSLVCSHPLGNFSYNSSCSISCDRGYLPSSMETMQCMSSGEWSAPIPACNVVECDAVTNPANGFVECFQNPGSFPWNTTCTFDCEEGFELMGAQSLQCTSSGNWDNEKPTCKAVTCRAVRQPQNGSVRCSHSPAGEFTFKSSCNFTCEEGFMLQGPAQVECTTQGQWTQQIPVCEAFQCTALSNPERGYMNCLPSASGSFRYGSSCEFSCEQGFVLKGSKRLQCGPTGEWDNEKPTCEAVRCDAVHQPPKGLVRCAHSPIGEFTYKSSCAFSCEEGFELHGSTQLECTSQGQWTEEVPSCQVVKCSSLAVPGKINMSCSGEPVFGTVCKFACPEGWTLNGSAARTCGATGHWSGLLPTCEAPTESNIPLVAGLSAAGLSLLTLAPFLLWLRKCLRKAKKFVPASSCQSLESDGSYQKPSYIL
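material = human umbilical vein endothelial cells (HUVEC), E-selectin induction | quantity = 3,000 cells/well | medium = EGM-2 growth medium on 0.1% gelatin-coated wells | technique = immunofluorescence imaging | read-out basis = % PE-positive cells | control set = TNF-alpha positive control, DMSO neutral control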
DENV2 CPE: inhibitors of DENV2 cytopathic effect, primary screen, cell-based, plate reader, single concentration. DENV2-infected cells, cytopathic effect rescue. CPE inhibition, % at 9.99 µM. actives 1.7% (n = 350,000). AID 651640, 2012; in the data active = CPE inhibition above about 20%, passing the limit was not always enough; inconclusive = no clear call, values can overlap the other calls; tested in BHK-21 cells;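 also: 0% = median of neutral control wells and 100% = median of positive control wells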
XiGFP reactiv: activators of inactive X chromosome reactivation, primary screen, imaging, XiGFP fibroblasts, GFP high-content imaging, set 2 | activation, % at 7.58 µM | actives 0.055% (n = 360,000) | XiGFP mouse fibroblasts, % GFP-positive cells imaging, 3 d; cells co-treated with 5-aza-dC sensitizer; scaled so ellipticine positive control = 100% | AID 743238, 2013;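 active = mean normalized replicate activation at least 10% and every replicate at or above 10%; inconclusive = only one of the two criteria met; inactive = mean below 10% and not all replicates reach 10%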;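 also: 0% = median of on-plate neutral control wells and 100% = ellipticine 6 µM median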
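System: SV40-immortalized XiGFP fibroblast cells, line 68-5-11 / Incubation: 3-day compound exposure, then 15 min fixation at room temperature / Compound: single concentration per compound, delivered by pin transfer / Buffer or medium: DMEM plus 5-aza-dC sensitizer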
S100A4 inh HTS: inhibitors of S100A4-myosin IIA peptide binding, primary screen, biochemical, fluorescence polarization, TAMRA-MyoIIA peptide. Protein S100-A4 (Homo sapiens), P26447. inhibition, % at 10.7 µM. actives 0.14% (n = 360,000);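 active = mean inhibition of at least 70% across replicates, with every replicate also reaching that level; inconclusive = mean inhibition reaches 70% but some replicates fall short; inactive = mean inhibition below 70%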
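System – human S100A4 monomer protein, biochemical binding assay · Buffer or medium – Calcium-containing HEPES buffer, pH 7.2 · Timing – 5 min between mix addition and reading · Also added – TAMRA-labelled myosin IIA heavy-chain peptide probe, 5 nM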
Numbers without * were called inactive; ? = inconclusive; / = not tested or not shown; + = active, no number; ! = not active in a repeat. In the library only some 2% were active in any assay of this set; here they are far more common.

SMILES | E-sel inducer | DENV2 CPE | XiGFP reactiv | S100A4 inh HTS
C[C@H](CO)N1C[C@H](C)[C@@H](CN(C)C(=O)Nc2cccc3ccccc23)OCCCC[C@H](C)Oc2ccc(NS(=O)(=O)c3ccc(F)cc3)cc2C1=O | 0 | 39* | 0 | -4
Cc1cccc(C)c1NC(=O)CNC(=O)c1ccc(NS(=O)(=O)c2ccc3[nH]c(=O)[nH]c3c2)cc1 | / | 4 | 0 | 3
CC(=O)N1CC2(C1)[C@@H](c1ccc(-c3ccc(F)cc3)cc1)[C@@H](CO)N2C(C)=O | 0 | 78* | 0 | 0
CCOC(=O)[C@@H]1[C@H]2COc3ccc(Br)cc3[C@@H]2N2C(=O)N(c3ccc(C)cc3)C(=O)[C@]12C | / | 51* | 0 | -5
Cc1cccc(NC(=O)c2ccc(N3C(=O)C4CCCCC4C3=O)cc2)c1C (stereo not drawn) | / | 4 | 0 | 1
Cc1cc(NC(=O)c2ccc(Cl)cc2Cl)n(-c2ccccc2)n1 | 2 | / | 0 | 3
COc1cccc2c1C(=O)c1c(O)c3c(c(O)c1C2=O)C[C@@](O)(C(C)=O)C[C@@H]3O[C@H]1C[C@H](N)[C@H](O)[C@H](C)O1 | / | 1 | 1 | +
O=C(c1ccc(-c2cccc(C(F)(F)F)c2)o1)N1CCCCCCC1 | / | 3 | 0 | 2
CC(=O)Nc1cccc(C(=O)OCC(=O)Nc2ccc(Cl)cn2)c1 | -1 | 56* | 0 | -7
O=C(CCC(=O)N1CCOCC1)Nc1ccc(Cl)c(Cl)c1 | 85* | -4 | 0 | 10
Cc1ccc(C(=O)NC(=S)Nc2ccc(CN3CCCCC3)cc2)c(C)c1 | 26* | 5 | 0 | 1
N#Cc1cccnc1N1CCC(C(N)=O)CC1 | 70* | 4 | 0 | -2
OC[C@H]1[C@H]2c3ccccc3NC[C@H]2N1CC1CCCCC1 | 0 | ? | 0 | -8
O=C(Cc1ccc(Cl)cc1Cl)NCc1cccnc1 | / | 2 | 0 | 5
C[C@@H]1CN([C@@H](C)CO)C(=O)c2cc(NC(=O)Nc3cccc4ccccc34)ccc2O[C@@H](C)CCCCO[C@@H]1CN(C)C(=O)NC1CCCCC1 | 0 | 9 | 0 | -10
COC(=O)C1=C(C)N(Cc2ccccc2C(F)(F)F)C(=NCc2ccccc2)NC1c1ccc(Cl)cc1 (stereo not drawn) | 0 | -4 | 1 | 7
COc1cccc(C#Cc2ccc([C@H]3[C@H](C#N)N(C(=O)C4CCCC4)[C@H]3CO)cc2)c1 | 0 | 14 | 0 | -10
CC(C)CC(c1nnnn1C1CCCCC1)N1CCN(C(=O)c2ccco2)CC1 (stereo not drawn) | 0 | 0 | 0 | 66
COC(=O)[C@@]1(Cc2ccc(F)cc2)[C@H]2c3cc(C(=O)N(C)C)n(Cc4ccc(OC(F)(F)F)cc4)c3C[C@H]2CN1C(=O)c1ccccc1 | 0 | 20* | 0 | -4
O=C(C[C@@H]1CC[C@@H]2[C@H](COC[C@H](O)CN2Cc2ccc3c(c2)OCO3)O1)Nc1ccccc1 | 0 | -16 | 0 | 6
C[C@H]1CN([C@@H](C)CO)C(=O)c2cc(C#Cc3ccccc3F)cnc2O[C@@H]1CN(C)C(=O)c1ccc2c(c1)OCO2 | -3 | 0 | -1 | 19
C[C@@H]1CN([C@@H](C)CO)C(=O)c2cc(-c3ccccc3)cnc2O[C@H]1CN(C)C(=O)C1CCCCC1 | 0 | 51* | -1 | 11
C/C=C/c1ccc([C@H]2[C@H](CO)N(C(C)=O)[C@H]2CNC(=O)c2ccccc2)cc1 | 0 | -9 | 0 | -2
Cc1ccc(/C(=N/Nc2ncnc3ccccc23)C(=O)O)cc1 | 51* | -3 | 0 | 2
COc1ccc(S(=O)(=O)N(C)C[C@@H]2Oc3ccc(N(C)C)cc3CC(=O)N([C@@H](C)CO)C[C@@H]2C)cc1 | 0 | 15 | 0 | 19
SMILES | E-sel inducer | DENV2 CPE | XiGFP reactiv | S100A4 inh HTS
Cc1ccc(NC(=O)CSC(C)C(=O)OCC(=O)N2CCN(C(=O)c3ccco3)CC2)cc1 (stereo not drawn) | / | 86* | 0 | -9
CCCNC(=O)C[C@H]1CC[C@H]2[C@@H](COC[C@@H](O)CN2S(=O)(=O)c2ccccc2F)O1 | 0 | 8 | 0 | 2
COc1ccc(S(=O)(=O)Nc2ccc3c(c2)C(=O)N([C@@H](C)CO)C[C@@H](C)[C@H](CN(C)C(=O)Cc2ccccc2)OCCCC[C@@H](C)O3)cc1 | 0 | 3 | 0 | -4
CCOc1ccc(NC(=O)C2CC(=O)N(CCc3ccccc3)C2)cc1OC (stereo not drawn) | / | 89* | 0 | -20
CC(NC(=O)c1ccccc1F)c1nnc(SCC(=O)Nc2nnc(C3CC3)s2)n1C (stereo not drawn) | 0 | 6 | 0 | 93*
CC(C)CCC(O)(c1ccccc1)C(CN1CCOCC1)c1ccccc1 (stereo not drawn) | / | 30* | 0 | 4
COc1ccc(-c2cc(C(=O)Nc3ccc(OC)cc3OC)no2)cc1 | 3 | 4 | 0 | -3
O=[N+]([O-])c1ccc(C2=NN(c3ccccc3)C(c3ccco3)C2)cc1 (stereo not drawn) | / | 0 | 86* | -23
CCCNC(=O)Nc1ccc2c(c1)OC[C@H](C)N(Cc1ccncc1)C[C@@H](C)[C@@H](OC)CN(C)C2=O | 0 | 45* | 0 | -1
OC[C@H]1Nc2ccc(-c3cccc(F)c3)cc2[C@H]2[C@@H]1CCN2Cc1ccc(F)cc1 | 0 | -18 | 0 | -9
Cc1noc(C)c1NC(=O)N(C)C[C@H]1Oc2ccc(NC(=O)Cc3ccccc3)cc2CC(=O)N([C@@H](C)CO)C[C@H]1C | 0 | 54* | -1 | /
O=C(NCc1ccccc1)C(c1ccccc1F)n1c(=O)c(-c2ccccc2)nc2ccccc21 (stereo not drawn) | 0 | -13 | 0 | -1
C[C@@H]1CN([C@H](C)CO)C(=O)c2c(c3ccccc3n2C)-c2ccccc2CO[C@H]1CN(C)Cc1ccc2c(c1)OCCN2C | 0 | 28*! | 0 | 3
COc1ccc(S(=O)(=O)N(C)C[C@H]2Oc3ccc(NC(=O)CCCN(C)C)cc3CC(=O)N([C@H](C)CO)C[C@H]2C)cc1 | 0 | 29* | 0 | 2
Cc1c(Nc2ccc3nonc3c2[N+](=O)[O-])c(=O)n(-c2ccccc2)n1C | / | 2 | 0 | 4
Cn1cc(CNCc2ccc(OC(F)(F)F)cc2)c(-c2ccc3c(c2)OCCO3)n1 | / | 9 | 0 | -10
COC(=O)c1ccccc1NC(=O)CNC(=O)c1ccc(OC)c(OC)c1 | 2 | 9 | 0 | 0

Screening results deposited in PubChem BioAssay by Broad Institute.
